Rad51 HR inh – Rad51 (human) homologous recombination inhibition; Q06609; 200,000 compounds, 0.085% hits; hRad51 DNA strand exchange, fluorescence dequenching; inhibition, % at 10 µM;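 active = inhibition above 40% at the single screening dose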;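 also: 0% = DMSO control wells and 100% = blanks with heterologous ssDNA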
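Test system: preformed human Rad51 ssDNA filaments; also added: Donor/quencher-labelled 47-bp dsDNA substrate; doses: 10 µM final, single point; times: 37 °C 15-min filament assembly, 30-min compound preincubation, 15-min exchange; detection: FRET fluorescence dequenching, excitation 485 nm, emission 520 nm; read-out basis: Fluorescence-based percent inhibition, control- and blank-normalised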
Arbovirus anti – arbovirus infection inhibition; arbovirus infection cell-based antiviral screen; inhibition, % at 10 µM; 200,000 compounds, 0.37% hits; in the data active = inhibition above about 30%
PKD1 kinase inh – blocks activity of human protein kinase D1; Q15139; PKD1 kinase fluorescence polarization assay; inhibition, % (no concentration beside the values); 200,000 compounds, 0.056% hits
Wee1 degr inh – human Wee1 degradation inhibition, primary screen. P30291. HeLa Luc-Wee1K328M stability, luciferase luminescence; 100% = proteasome inhibitor MG132 effect. reporter increase, % at 5 µM. 220,000 compounds, 1.2% hits;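 active = activation above the mean of all tested compounds plus 3 SD, set per screening run, cut at about 8.8% in these data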;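 also: cells exposed to compound for 20 h before luminescence read; 0% = DMSO alone and 100% = MG132 at 30 µM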
Target sequence (P30291 whole entry K328M): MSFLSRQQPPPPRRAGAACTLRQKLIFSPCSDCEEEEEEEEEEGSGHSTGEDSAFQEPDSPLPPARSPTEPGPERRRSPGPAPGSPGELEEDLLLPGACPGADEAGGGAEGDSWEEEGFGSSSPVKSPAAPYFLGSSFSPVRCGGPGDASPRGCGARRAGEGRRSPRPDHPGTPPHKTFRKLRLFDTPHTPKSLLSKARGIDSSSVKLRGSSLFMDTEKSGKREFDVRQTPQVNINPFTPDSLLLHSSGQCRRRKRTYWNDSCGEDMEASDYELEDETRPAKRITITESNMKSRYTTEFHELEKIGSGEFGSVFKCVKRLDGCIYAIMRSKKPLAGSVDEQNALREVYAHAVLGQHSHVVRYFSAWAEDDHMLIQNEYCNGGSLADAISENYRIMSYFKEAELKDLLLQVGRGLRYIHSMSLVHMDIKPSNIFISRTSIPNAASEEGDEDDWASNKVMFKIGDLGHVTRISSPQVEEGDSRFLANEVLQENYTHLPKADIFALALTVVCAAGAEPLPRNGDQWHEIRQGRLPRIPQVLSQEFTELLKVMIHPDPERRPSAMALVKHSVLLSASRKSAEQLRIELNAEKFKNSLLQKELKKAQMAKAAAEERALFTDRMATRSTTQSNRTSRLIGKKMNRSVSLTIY
CHOP inh – inhibitors of CHOP induction in ER stress response; CHO-K1 CHOP-promoter luciferase, tunicamycin-induced, 15-18 h; inhibition, % at 10 µM; 220,000 compounds, 3.8% hits;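 active = compounds that reduced the stress-induced luciferase reporter signal by more than about 70% of percent inhibition, limit read from the data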;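 also: 0% = tunicamycin plus vehicle and 100% = wells without tunicamycin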
Lmaj promast – reduces viability of Leishmania major promastigotes. inhibition, % at 10 µM. resazurin fluorescence viability. 200,000 compounds, 9% hits;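 also: promastigotes grown with compound for 44 hours at 28 °C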
CHOP inh conf – confirmation of CHOP induction inhibitors. shares compounds with CHOP inh. CHO-CHOP promoter luciferase reporter, tunicamycin-induced, luminescence. inhibition, % at 10 µM. 2,100 compounds, 45% hits. AID 504437;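 active = mean of three repeat readings of reporter signal inhibition above a set limit, cut at about 70% in these data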;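 also: 0% = tunicamycin plus vehicle and 100% = wells lacking tunicamycin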
Numbers without * were called inactive; . = not tested or not shown. An excerpt weighted towards active compounds, which were near 12% of everything screened. Rule as the data show it, unless noted: active = inhibition above about 50%; inactive = the rest.

SMILES	Rad51 HR inh	Arbovirus anti	PKD1 kinase inh	Wee1 degr inh	CHOP inh	Lmaj promast	CHOP inh conf
Cc1ccc2cc(/C=C(\C#N)C(N)=O)c(N3CCCCC3)nc2c1	-11	2	-2	-1	44	42	.
CCN(CC)CCN1C(=O)C(=O)/C(=C(/O)c2ccc(OC)cc2)C1c1ccco1 (stereo unspecified)	.	-2	-8	-4	-38	1	.
COc1ccc2nc(NC(=O)C3CCCN(S(=O)(=O)c4cccs4)C3)sc2c1 (stereo unspecified)	8	-11	3	0	96*	50	51
COc1ccc(OC)c(S(=O)(=O)NC(N)=NCCc2ccccc2OC)c1	1	5	0	-3	-21	-2	.
O=[N+]([O-])c1c(NCCCO)cc(Sc2nc3ccccc3s2)c2nonc12	.	-32	-5	2	109*	26	71*
CCOC(=O)C(=CNc1ccc(Oc2cncc(Cl)c2)nc1)C(=O)OCC	19	.	.	4	-17	.	.
O=C(OCn1ncc(Cl)c(Cl)c1=O)c1ccc(C(F)(F)F)cc1	-4	-28	1	-2	104*	7	116*
CCCCN1C(=O)C2(NNc3ccccc3O2)c2ccccc21 (stereo unspecified)	-45	-29	6	0	103*	96*	-2
CC1(C)Cc2c(c(N3CCOCC3)nc3sc4c(=O)[nH]cnc4c23)CS1	-5	-10	3	-2	12	14	.
O=C(N/N=C/c1cccc(F)c1)c1c(O)c2ccccc2[nH]c1=O	6	7	4	0	104*	3	93*
CCOC(=O)C1=C(O)/C(=C/c2ccc(CNC(=O)C(=O)Nc3ccc(C)cc3)o2)N=C1C	.	-20	0	-5	106*	-3	109*
Cc1cccc(/C=C/C(=O)c2cc(Br)ccc(=O)c2O)c1	-2	-37	6	-2	102*	100*	100*
Cc1cccc2cc3c(nc12)SC(=NCC1CCCO1)N(Cc1ccco1)C3 (stereo unspecified)	-1	-13	-2	1	103*	33	48
Cc1cccc(/N=C/c2c(O)cc(C)oc2=O)n1	-10	3	-1	1	1	-5	.
C#CC(=O)N(c1cc(OC)ccc1OC)C(C(=O)NC1CCCC1)c1cccs1 (stereo unspecified)	-5	-41	0	-1	108*	101*	111*
CN(c1ccccc1)c1ccc(/C=N/NC(=O)CC#N)cc1	0	-4	-13	-1	26	-3	.
Cc1ccc2nc(Nc3ccc4[nH]c(=O)[nH]c4c3)c(-n3nc(C)cc3C)nc2c1	-6	-42	-2	0	104*	18	114*
NS(=O)(=O)c1ccc(CCNC(=O)C2CCC(Cn3c(=S)[nH]c4ccccc4c3=O)CC2)cc1 (stereo unspecified)	-1	-8	-3	-2	-5	-8	.
O=C(Oc1ccc(Cl)c2cccnc12)N1CCOCC1	-1	-2	-6	2	2	-6	.
CC1CCCCN1c1ccc(N)cc1C(N)=O (stereo unspecified)	-19	5	-1	0	1	9	.
O=S(=O)(Nc1ccc(N2CCCCC2)cc1)c1ccc(F)c(F)c1	1	5	2	-2	100*	67*	11
CC(=O)c1csc(COc2ccc(Cl)cc2)n1	8	.	.	-1	-10	.	.
CNc1nc(SC(C)C(=O)Nc2ccc(Cl)c(Cl)c2)nc(N2CCOCC2)n1 (stereo unspecified)	9	7	0	0	56	0	.
O=C(Nc1ccccc1)Nc1cc(Cl)cc(Cl)c1	1	-27	4	-3	111*	4	68
COc1cccc(-c2nnc(Nc3nc4c(F)cccc4s3)o2)c1	.	-12	-4	6	-39	1	.
SMILES	Rad51 HR inh	Arbovirus anti	PKD1 kinase inh	Wee1 degr inh	CHOP inh	Lmaj promast	CHOP inh conf
Clc1ccc2c(N/N=C/c3cccc(Br)c3)ccnc2c1	-5	-32	-10	1	105*	100*	32
N#Cc1c(-c2cccs2)nc(SCC(=O)c2cccs2)[nH]c1=O	-17	25	-4	1	5	-8	.
CCOC(=O)C1(Cc2ccc(Cl)cc2)CCN(C(=O)CCc2ccncc2)CC1	.	6	-2	0	11	26	.
CC(C)(C)CN1C(=O)C(=O)NC[C@@H]1CCCCN	9	.	.	.	.	.	.
CS(=O)(=O)c1ncc(Cl)c(C(=O)Nc2ccc(N3CCOCC3)cc2)n1	.	5	1	0	.	-7	117*
Cc1ccsc1/C=C/c1ccc2ccccc2n1	.	-6	-5	-2	45	0	.
COc1ccccc1/C=C/CN1CCOCC1	-3	3	-7	6	3	1	.
Cc1ccccc1Nc1nnc(SCC(=O)NC2CCCc3ccccc32)s1 (stereo unspecified)	5	0	-1	-3	21	6	.
COCCCNC(=O)CNC(=S)N(Cc1ccccc1F)C1CCCCC1	.	6	-11	-1	40	0	.
O=C(Nc1ccccc1N1CCN(C(=O)c2ccccc2)CC1)c1cc2ccccc2o1	-6	-6	-2	-2	98*	21	26
Cc1cc(C(=O)Nc2ccc3c(c2)OCCO3)c2ccccc2n1	-190	2	-5	-1	15	-2	.
CCc1ccc(CN/C=C/C(=O)c2ccc(Br)cc2)cc1	1	2	3	2	104*	-10	-26
O=C(NCCc1ccccc1)C1CCC(CNc2nc(=S)[nH]c3ccccc23)CC1 (stereo unspecified)	20	-8	1	-1	104*	6	-70
COC(=O)c1cc2sc(Cl)cc2n1CC(=O)Nc1cccc(SC)c1	0	10	7	-3	99*	16	-3
CCOc1ccccc1NC(=O)C(=O)N/N=C/c1ccc([N+](=O)[O-])cc1	5	1	0	-3	0	-2	.
O=C(CNc1cccc2ccccc12)N/N=C/C(Br)=C/c1ccccc1	-12	-12	1	3	106*	-2	10
COc1ccc(/C=C/C(=O)N2CCN(C)CC2)cc1S(=O)(=O)N1CCCCC1	4	-1	3	-1	16	1	.
O=C(NCCSc1ccccc1)c1ccc(Br)cc1	10	-3	-3	4	-11	-5	.
O=C(c1ccccc1)c1cc(Cl)ccc1N1C(=O)C=CC1=O	5	2	6	-3	106*	-3	-10

Bioassay records (PubChem)
